Source: PubChem BioAssay (Sanford-Burnham Center for Chemical Genomics)
Shown are actives, neighbours in structure and some others; about 1.9% of the full set was active somewhere.
Scp1 inh – Scp-1 phosphatase inhibitors, primary screen, biochemical, colorimetric, uHTS. Carboxy-terminal domain RNA polymerase II polypeptide A small phosphatase 1 (Homo …. Recombinant Scp1, phosphopeptide, malachite green phosphate absorbance. inhibition, % at 20 µM. 340,000 tested, 0.88% active. AID 493091, 2011;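 active = inhibition above about 50% at 20 µM, limit read from the data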
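System: SCP-1 catalytic domain; Reagent: Phospho 17-mer peptide substrate; Doses: one concentration, 20 µM, with 1.0% DMSO; Incubation: 45 min room-temperature reaction, 5 min colour, 30 min stabiliser; Signal: Phosphate-binding colour reagent, absorbance read at 630 nm.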
SUMO1-SIM PPI – modulators of SUMO1 protein-protein interactions, primary screen, biochemical, uHTS; Small ubiquitin-related modifier 1 (Homo sapiens), P63165; SUMO1 binding to a labelled peptide, TR-FRET, 1 h; 360,000 tested, 0.33% active; inhibition, % at 20 µM; AID 602429, 2012; in the data active = inhibition above about 37%
LMPTP block – LMPTP phosphatase inhibitors, primary screen, biochemical, fluorescence intensity, uHTS | recombinant LMPTP-A, OMFP fluorogenic substrate | inhibition, % at 20 µM | 360,000 tested, 0.22% active | AID 651560, 2012;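 active = compounds that cut the enzyme signal by at least half of the control window in the single-dose screen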
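material = LMPTP-A | quantity = 0.625 nM enzyme | reagent = OMFP substrate, 400 µM final | buffer or medium = Bis-Tris pH 6.0, DTT, detergent | detection = endpoint fluorescence intensity from OMFP dephosphorylation | dosing = single 20 µM dose | read-out basis = % inhibition relative to no-enzyme and uninhibited control wells | control set = no-enzyme and uninhibited controls | timing = 50 min at room temperature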
FAS-TE inh – FAS thioesterase domain inhibitors, primary screen, biochemical, fluorescence intensity, uHTS; Fatty acid synthase (Homo sapiens), P49327; recombinant FAS-TE, OMFH fluorogenic substrate, fluorescence endpoint; inhibition, % at 15 µM; 360,000 tested, 0.67% active; AID 602261, 2012;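 active = compounds whose normalised, plate-corrected inhibition of enzyme fluorescence in the single-dose primary screen is 50% or more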
STEP inh – STEP phosphatase inhibitors, primary screen, biochemical, fluorescence intensity, uHTS; Tyrosine-protein phosphatase non-receptor type 5 (Homo sapiens), P54829; recombinant STEP, OMFP fluorogenic substrate; inhibition, % at 20 µM; 360,000 tested, 0.25% active;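 active = inhibition at 20 µM, scaled per plate between control wells, above about 37%, limit read from the data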
Target sequence (P54829 whole entry, looked up): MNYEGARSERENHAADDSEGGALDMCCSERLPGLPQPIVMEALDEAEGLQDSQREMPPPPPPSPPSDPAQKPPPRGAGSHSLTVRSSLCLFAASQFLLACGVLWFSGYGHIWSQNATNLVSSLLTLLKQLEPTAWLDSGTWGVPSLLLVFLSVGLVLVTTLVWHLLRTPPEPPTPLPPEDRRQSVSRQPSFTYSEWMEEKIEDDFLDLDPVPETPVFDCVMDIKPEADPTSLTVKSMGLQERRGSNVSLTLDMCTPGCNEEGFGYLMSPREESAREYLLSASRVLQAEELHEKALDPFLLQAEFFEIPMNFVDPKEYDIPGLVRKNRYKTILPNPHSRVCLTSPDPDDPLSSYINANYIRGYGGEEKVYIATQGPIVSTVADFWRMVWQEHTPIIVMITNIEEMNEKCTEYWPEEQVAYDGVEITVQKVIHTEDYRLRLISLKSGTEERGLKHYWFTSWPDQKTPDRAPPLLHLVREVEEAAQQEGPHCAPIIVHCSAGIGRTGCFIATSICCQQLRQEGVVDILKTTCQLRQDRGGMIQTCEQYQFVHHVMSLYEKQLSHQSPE
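Material: STEP (striatal-enriched tyrosine phosphatase) enzyme, cell-free | Medium: 50 mM Bis-Tris pH 6.0 with 2.5 mM DTT and 0.005% Tween 20 | Read-out: Percent inhibition scaled to no-enzyme and uninhibited-enzyme controls, plate-pattern corrected | Signal: Fluorescence read at 480 nm ex / 540 nm em | Times: 20 min reaction, room temperature, in the dark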
Scp1 confirm – Scp-1 phosphatase inhibitors, retest, confirmation, biochemical, colorimetric, single concentration; recombinant SCP-1 catalytic domain, phosphate release, malachite green absorbance; 2,500 tested, 61% active; shares compounds with Scp1 inh; inhibition, % at 20 µM
Scp-1 MG ctr – colorimetric readout interference by compounds, confirmation, artefact control for Scp-1 inhibitor project, biochemical, single concentration | 2,500 tested, under 10 active | AID 540313, 2011 | shares compounds with Scp1 inh | Colorimetric interference counterscreen, malachite green absorbance 630 nm | apparent inhibition (interference), % at 20 µM;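 also: compounds added after enzyme reaction finished so only phosphate colour detection is probed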
Scp-1 Tm shift – Scp-1 binding by thermal shift, confirmation, orthogonal assay for Scp-1 inhibitor project, biophysical, differential scanning fluorimetry; shares compounds with Scp1 inh; Recombinant SCP1, Sypro Orange thermal shift Tm; thermal shift relative to vanadate control, % at 40 µM; 1,500 tested, 25% active;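 active = substances whose mean melting-temperature shift, as a percentage of the reference inhibitor's shift, reaches about 5.3%, limit read from the data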
Hits are given with their value; i = inactive; nt = not tested or not shown.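 The calls were made as follows, unless noted: active = inhibition of at least 30% at 20 µM; inactive = the rest.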

SMILES	Scp1 inh	SUMO1-SIM PPI	LMPTP block	FAS-TE inh	STEP inh	Scp1 confirm	Scp-1 MG ctr	Scp-1 Tm shift
CC[N+](CC)(CC)CC(=O)Nc1ccc(SC(F)F)cc1	60	i	i	i	i	i	i	nt
O=C(CSc1nnc(COc2ccccc2Cl)o1)NC(=O)NCc1ccco1	76	i	i	i	i	44	i	i
C[C@H](CO)N1C[C@H](C)[C@@H](CN(C)CC2CCCCC2)Oc2c(NS(=O)(=O)c3cn(C)cn3)cccc2C1=O	59	i	i	i	i	i	i	nt
CCOc1cc(/C=N/Nc2nc(Nc3ccccc3)nc(N3CCCCC3)n2)ccc1OCC(=O)O	i	i	i	i	i	nt	nt	nt
COC(=O)/C=C/c1ccccc1S(=O)(=O)N(Cc1ccccc1)Cc1ccco1	73	i	i	i	i	i	i	nt
O=C(COc1ccc(Cl)cc1Cl)N/N=C/c1cccnc1	i	i	i	i	i	nt	nt	nt
CC(=O)Nc1nnc(SCC(=O)Nc2ccc(N3CCOCC3)c(Cl)c2)s1	63	i	i	i	i	i	i	nt
CCCCN1C(=O)C(CC(=O)NCc2ccco2)CC(C(=O)N(CC)CC)=C1C (configuration not stated)	nt	i	i	i	i	nt	nt	nt
O=C(Nc1cccc(F)c1)N1CCc2nc(NCc3cccc(Oc4ccccc4)c3)ncc2C1	nt	i	i	i	i	nt	nt	nt
O=S1(=O)NC(CC2=CCCCC2)C2CCCCC2O1 (configuration not stated)	50	i	i	i	i	i	i	nt
Cc1ccc[n+](CC(=O)Nc2ccc(Cl)c([N+](=O)[O-])c2)c1	84	i	i	i	i	i	i	nt
Cc1nn(-c2ccccc2)c(Cl)c1/C=N/NC(=O)c1cccc(S(=O)(=O)N2CCCC2)c1	94	i	i	i	i	i	i	nt
COc1ccccc1NC(=O)c1cc(N)cc(C(=O)Nc2ccccc2OC)c1	i	i	i	i	i	nt	nt	nt
COC(=O)C1=C(C)N(Cc2ccccc2)C(=NCCc2ccccn2)N[C@H]1c1cccc(F)c1	59	i	i	i	i	i	i	nt
COc1ccc(C=O)cc1COc1ccc2c(c1)OCO2	i	i	i	i	i	nt	nt	nt
COC(=O)CN1C(=O)CSc2ccc(S(=O)(=O)N3CCC(C)CC3)cc21	nt	i	i	i	i	nt	nt	nt
COc1ccc(/C=N/NC(=O)CCN2CCN(c3ccccc3)CC2)c(OC)c1OC	i	i	i	i	i	nt	nt	nt
CN(C(=O)c1ccc(F)cc1)c1ccc(OCC(=O)Nc2ccccc2C(=O)O)cc1	i	i	i	i	i	nt	nt	nt
Cc1ccccc1NC(=O)C(=O)NNC(=O)COc1ccc2ccccc2c1	52	i	i	i	i	69	i	i
CC(C)Nc1nc(-c2ccccc2F)c2sc(-c3ccccc3)cc2n1	nt	i	i	i	i	nt	nt	nt
c1ccc(CCc2nn3c(Cc4ccccc4)nnc3s2)cc1	i	i	i	i	i	nt	nt	nt
Cc1cccc(C)c1NC(=O)CN(C)C(=O)c1ccc2nc[nH]c2c1	50	i	i	i	i	55	i	i
Cn1c(SCC(=O)NC(=O)Cc2ccccc2)nnc1-c1ccc(F)cc1	i	i	i	i	i	nt	nt	nt
CCC1CCCCN1S(=O)(=O)c1ccc2[nH]c(=O)ccc2c1 (configuration not stated)	58	i	i	i	i	49	i	i
